Where only a bound is given, the exact number is not on record here.

Experiment [1] addresses tyrosinase. The conditions noted are these: tyrosinase inhibition; cited from earlier work.
Experiment [2] can be described thus: Antioxidant activity, DPPH assay. The conditions noted are these: for % inhibition at 200 μM: 200 μM compound; for IC50: read-out: IC50(μM) ± RSD. For orientation: DPPH is a stable violet radical that fades when it is reduced.
In the next experiment the test system is mushroom tyrosinase. The experiment in a line: Tyrosinase inhibitory assay. The format is biochemical. As to conditions: for % inhibition at 50 μM: 50 μM compound, L-DOPA substrate; for IC50: read-out: IC50 (μM) ± RSD, L-DOPA substrate, means ± RSD.
In experiment [3] the test system is tyrosinase. Description: Enzyme kinetic studies. The format is biochemical. As to conditions: Lineweaver-Burk plot; L-DOPA 0-1.5 mM; inhibitor 5-80 μM. Summed up:
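Mushroom tyrosinase with L-DOPA as substrate, tested across several inhibitor concentrations. Reaction rates were plotted as 1/V against 1/[S] (Lineweaver–Burk double-reciprocal plot) to assign the inhibition type. Km was read from this plot.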

By IC50 is commonly meant the concentration at which inhibition is half-maximal. In the case of `O=c1cc(/C=C/c2cc(=O)c(O)co2)occ1O` [B, (E)-6,6'-(ethene-1,2-diyl)bis(3-hydroxy-4H-pyran-4-one)], at tyrosinase [1], the IC50 is 3.63 µM.

As usually defined, the % inhibition is the percentage by which the read-out fell short of the control. The low end stands for a weak effect, the high end for a strong effect. With `O=c1cc(CO)oc(C(Nc2ccccn2)c2ccccc2)c1O` (stereo not drawn) [Compound 4a, 3-Hydroxy-6-(hydroxymethyl)-2-(phenyl(pyridin-2-ylamino)methyl)-4H-pyran-4-one], in experiment [2], the “% inhibition at 200 μM” value was 20.86 ± 4.41%. The “% inhibition at 50 μM” value in the experiment on mushroom tyrosinase amounted to 29.14 ± 2.86%.

For the compound `O=c1cc(CO)oc(C(Nc2ccccn2)c2ccccc2F)c1O` (stereo not drawn) [Compound 4b, 2-((2-Fluorophenyl)(pyridin-2-ylamino)methyl)-3-hydroxy-6-(hydroxymethyl)-4H-pyran-4-one], the “% inhibition at 200 μM” value in experiment [2] is 14.09 ± 4.10%. In the experiment on mushroom tyrosinase, the “% inhibition at 50 μM” value is listed as 59.42 ± 5.71% and the IC50 was 28.2 ± 3.63 µM.

As to `O=c1cc(CO)oc(C(Nc2ccccn2)c2cccc(F)c2)c1O` (stereo not drawn) [Compound 4c, 2-((3-Fluorophenyl)(pyridin-2-ylamino)methyl)-3-hydroxy-6-(hydroxymethyl)-4H-pyran-4-one], the “% inhibition at 200 μM” value in experiment [2] was determined as 18.65 ± 3.05%. In addition, the “% inhibition at 50 μM” value with mushroom tyrosinase is given as 28.47 ± 1.59%.

As to `O=c1cc(CO)oc(C(Nc2ccccn2)c2ccccc2Cl)c1O` (stereo not drawn) [Compound 4d, 2-((2-Chlorophenyl)(pyridin-2-ylamino)methyl)-3-hydroxy-6-(hydroxymethyl)-4H-pyran-4-one], in experiment [2], the “% inhibition at 200 μM” value stood at 19.49 ± 3.98%. Besides, in the experiment with mushroom tyrosinase, the “% inhibition at 50 μM” value is reported as 60.35 ± 1.43% and the IC50 is 22.4 ± 3.34 µM.

Take `O=c1cc(CO)oc(C(Nc2ccccn2)c2cccc(Cl)c2)c1O` (stereo not drawn) [Compound 4e, 2-((3-Chlorophenyl)(pyridin-2-ylamino)methyl)-3-hydroxy-6-(hydroxymethyl)-4H-pyran-4-one]: the “% inhibition at 200 μM” value in experiment [2] came to 17.21 ± 4.01%. Moreover, in the experiment with mushroom tyrosinase, the “% inhibition at 50 μM” value was 50.57 ± 2.65% and the IC50 is 44.7 ± 3.59 µM.

`O=c1cc(CO)oc(C(Nc2ccccn2)c2ccccc2Br)c1O` (stereo not drawn) [Compound 4f, 2-((2-Bromophenyl)(pyridin-2-ylamino)methyl)-3-hydroxy-6-(hydroxymethyl)-4H-pyran-4-one]: the “% inhibition at 200 μM” value in experiment [2] stood at 13.03 ± 2.86%. For the same compound, in the experiment on mushroom tyrosinase, the “% inhibition at 50 μM” value worked out at 60.85 ± 4.29% and the IC50 was determined as 23.4 ± 4.19 µM.

For `O=c1cc(CO)oc(C(Nc2ccccn2)c2cccc(Br)c2)c1O` (stereo not drawn) [Compound 4g, 2-((3-Bromophenyl)(pyridin-2-ylamino)methyl)-3-hydroxy-6-(hydroxymethyl)-4H-pyran-4-one], the “% inhibition at 200 μM” value in experiment [2] is given as 18.44 ± 1.54%. Further, the “% inhibition at 50 μM” value in the experiment on mushroom tyrosinase is 33.71 ± 4.88%.

On to `O=c1cc(CO)oc(C(Nc2ccccn2)c2cccc([N+](=O)[O-])c2)c1O` (stereo not drawn) [Compound 4h, 3-Hydroxy-6-(hydroxymethyl)-2-((3-nitrophenyl)(pyridin-2-ylamino)methyl)-4H-pyran-4-one], for which the “% inhibition at 200 μM” value in experiment [2] (200 µM) worked out at 37.27 ± 5.42%. Also, in the experiment with mushroom tyrosinase, the “% inhibition at 50 μM” value was 74.85 ± 4.26% and the 50% inhibitory concentration (IC50) was 20.4 ± 2.15 µM. Moreover, in the experiment with tyrosinase [3], the Mode of inhibition entry is reported as “uncompetitive”.

Take `COc1ccc(C(Nc2ccccn2)c2oc(CO)cc(=O)c2O)cc1[N+](=O)[O-]` (stereo not drawn) [Compound 4i, 3-Hydroxy-6-(hydroxymethyl)-2-((4-methoxy-3-nitrophenyl)(pyridin-2-ylamino)methyl)-4H-pyran-4-one]: in experiment [2], the “% inhibition at 200 μM” value amounted to 64.24 ± 3.39% and the IC50 came out at 121 ± 10.4 µM. In the experiment with mushroom tyrosinase, the “% inhibition at 50 μM” value was 56.57 ± 3.84% and the IC50 was found to be 30.9 ± 4.13 µM.

With `Cc1cccc(C(Nc2ccccn2)c2oc(CO)cc(=O)c2O)c1` (stereo not drawn) [Compound 4j, 3-Hydroxy-6-(hydroxymethyl)-2-((pyridin-2-ylamino)(m-tolyl)methyl)-4H-pyran-4-one], the “% inhibition at 200 μM” value in experiment [2] turned out to be 17.90 ± 6.77%. Besides, the “% inhibition at 50 μM” value in the experiment with mushroom tyrosinase (50 µM) worked out at 16.85 ± 3.14%. Also, the IC50 at mushroom tyrosinase is above 50 µM.

For `Cc1ccc(C(Nc2ccccn2)c2oc(CO)cc(=O)c2O)cc1` (stereo not drawn) [Compound 4k, 3-Hydroxy-6-(hydroxymethyl)-2-((pyridin-2-ylamino)(p-tolyl)methyl)-4H-pyran-4-one], the “% inhibition at 200 μM” value in experiment [2] was determined as 26.96 ± 2.54%. Besides, in the experiment on mushroom tyrosinase, the “% inhibition at 50 μM” value is given as 22.28 ± 4.52% and the 50% inhibitory concentration (IC50) was above 50 µM.

For the compound `COc1cccc(C(Nc2ccccn2)c2oc(CO)cc(=O)c2O)c1O` (stereo not drawn) [Compound 4l, 3-Hydroxy-2-((2-hydroxy-3-methoxyphenyl)(pyridin-2-ylamino)methyl)-6-(hydroxymethyl)-4H-pyran-4-one], the “% inhibition at 200 μM” value in experiment [2] worked out at 30.61 ± 5.76%. In the experiment with mushroom tyrosinase, the “% inhibition at 50 μM” value was 52.07 ± 5.27% and the half-inhibitory concentration (IC50) was found to be 37.1 ± 5.42 µM.

Consider `O=c1cc(CO)oc(C(Nc2ccccn2)c2ccc(COc3ccccc3)cc2)c1O` (stereo not drawn) [Compound 4m, 3-Hydroxy-6-(hydroxymethyl)-2-((4-(phenoxymethyl)phenyl)(pyridin-2-ylamino)methyl)-4H-pyran-4-one], for which, in experiment [2], the “% inhibition at 200 μM” value was 23.30 ± 5.17%. The “% inhibition at 50 μM” value with mushroom tyrosinase was 35.42 ± 2.43%.

Consider `O=c1c(O)c(-c2ccc(O)c(O)c2)oc2cc(O)cc(O)c12` [Quercetin, reference compound], for which, in experiment [2], the half-inhibitory concentration (IC50) amounted to 18.6 ± 2.19 µM.
